Results as given in ChEMBL document CHEMBL3286281, “Amino derivatives of glycyrrhetinic acid as potential inhibitors of cholinesterases” (Bioorg Med Chem, 2014).

Legend:
[1] = molecular target: Acetylcholinesterase (Electrophorus electricus, UniProt O42275); assay: Inhibition of Electrophorus electricus AChE using acetylthiocholine iodide as substrate after 20 mins measured for 1 min interval for 30 mins by Ellman's method
[2] = molecular target: Cholinesterase (Equus caballus, UniProt P81908); assay: Inhibition of equine serum BChE using butyrylthiocholine iodide as substrate after 20 mins measured for 1 min interval for 30 mins by Ellman's method
Chain of Cholinesterase (P81908 whole entry): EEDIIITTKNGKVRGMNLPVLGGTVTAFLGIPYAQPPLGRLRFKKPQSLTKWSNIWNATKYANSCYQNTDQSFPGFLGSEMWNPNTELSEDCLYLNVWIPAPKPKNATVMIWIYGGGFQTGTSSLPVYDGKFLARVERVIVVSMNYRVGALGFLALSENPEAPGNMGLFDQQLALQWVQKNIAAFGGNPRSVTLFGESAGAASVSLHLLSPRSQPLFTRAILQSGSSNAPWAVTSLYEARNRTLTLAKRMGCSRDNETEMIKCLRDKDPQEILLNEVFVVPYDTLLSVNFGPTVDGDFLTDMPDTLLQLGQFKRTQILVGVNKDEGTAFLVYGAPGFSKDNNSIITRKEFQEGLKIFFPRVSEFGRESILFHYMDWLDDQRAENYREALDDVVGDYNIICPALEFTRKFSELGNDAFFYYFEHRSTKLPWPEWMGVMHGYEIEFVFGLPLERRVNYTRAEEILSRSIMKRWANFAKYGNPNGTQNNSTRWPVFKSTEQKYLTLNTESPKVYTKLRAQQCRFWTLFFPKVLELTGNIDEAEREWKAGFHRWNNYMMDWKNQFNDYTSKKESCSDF

[3] = Selectivity ratio of Ki for Electrophorus electricus AChE to Ki for equine serum BChE
Summary of the method: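 Ki from Ellman kinetics at pH 8.0 and 30 °C after 20 min enzyme–inhibitor–DTNB preincubation. Inhibitor at several concentrations plus a water blank; ATChI or BTChI at 0.9375, 0.625, 0.325 and 0.1875 mM. A415 read every 1 min for 30 min, in triplicate. Ki from Lineweaver-Burk, Dixon and Cornish-Bowden plots; F = Ki(AChE)/Ki(BChE).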

[4] = molecular target: T1, Papain (Carica papaya) (UniProt P00784); assay: Inhibition of Carica papaya papain at 10 uM
T1 sequence (whole entry): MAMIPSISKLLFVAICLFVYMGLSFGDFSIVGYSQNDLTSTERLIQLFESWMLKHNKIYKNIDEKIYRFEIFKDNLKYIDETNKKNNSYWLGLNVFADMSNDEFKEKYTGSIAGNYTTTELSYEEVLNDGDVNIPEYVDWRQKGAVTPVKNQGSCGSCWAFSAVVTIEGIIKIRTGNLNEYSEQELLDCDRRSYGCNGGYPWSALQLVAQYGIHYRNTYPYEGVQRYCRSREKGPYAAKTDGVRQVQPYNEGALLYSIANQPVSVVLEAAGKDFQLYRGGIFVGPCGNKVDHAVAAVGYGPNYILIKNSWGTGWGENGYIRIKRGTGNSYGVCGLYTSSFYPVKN
Summary of the method: (§1)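 Carica papaya papain in 50 mM Tris-HCl pH 6.2 preincubated with compound for 20 min at 37 °C. Reaction started with 4-nitrophenyl acetate. Absorbance at 415 nm read each minute for 10 min at 37 °C, in duplicate. Relative inhibition calculated as the ratio of slopes, compound versus blank, over the linear range.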

[5] = molecular target: Carbonic anhydrase 2 (Bos taurus) (UniProt P00921); assay: Inhibition of bovine erythrocytes carbonic anhydrase 2 at 10 uM
Chain of Carbonic anhydrase 2 (Bos taurus) (P00921 2-260 limits assumed): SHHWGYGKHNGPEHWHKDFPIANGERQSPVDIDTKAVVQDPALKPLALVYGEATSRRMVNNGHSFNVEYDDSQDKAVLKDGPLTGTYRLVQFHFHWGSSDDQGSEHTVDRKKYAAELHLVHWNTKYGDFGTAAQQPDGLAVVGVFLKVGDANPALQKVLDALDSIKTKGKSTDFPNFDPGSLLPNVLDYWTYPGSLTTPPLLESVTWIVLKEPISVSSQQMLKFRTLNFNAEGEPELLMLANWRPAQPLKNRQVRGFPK
Summary of the method: (§2)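 Enzyme (bovine erythrocyte carbonic anhydrase II or Candida antarctica lipase) in 50 mM Tris-HCl pH 8.0 preincubated with compound for 20 min at 37 °C. Reaction started with 4-nitrophenyl acetate substrate. Absorbance at 415 nm followed each minute for 10 min at 37 °C, in duplicate. Relative inhibition taken as the slope ratio, compound over blank, over the linear range.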

[6] = test system: Candida antarctica; assay: Inhibition of Candida antarctica lipase at 10 uM; summary of the method: as §2
[7] = molecular target: Acetylcholinesterase (Electrophorus electricus) (UniProt O42275); assay: Inhibition of Electrophorus electricus AChE using acetylthiocholine iodide as substrate at 10 uM after 20 mins measured for 1 min interval for 30 mins by Ellman's method
Chain of Acetylcholinesterase (Electrophorus electricus) (O42275 24-633 limits assumed): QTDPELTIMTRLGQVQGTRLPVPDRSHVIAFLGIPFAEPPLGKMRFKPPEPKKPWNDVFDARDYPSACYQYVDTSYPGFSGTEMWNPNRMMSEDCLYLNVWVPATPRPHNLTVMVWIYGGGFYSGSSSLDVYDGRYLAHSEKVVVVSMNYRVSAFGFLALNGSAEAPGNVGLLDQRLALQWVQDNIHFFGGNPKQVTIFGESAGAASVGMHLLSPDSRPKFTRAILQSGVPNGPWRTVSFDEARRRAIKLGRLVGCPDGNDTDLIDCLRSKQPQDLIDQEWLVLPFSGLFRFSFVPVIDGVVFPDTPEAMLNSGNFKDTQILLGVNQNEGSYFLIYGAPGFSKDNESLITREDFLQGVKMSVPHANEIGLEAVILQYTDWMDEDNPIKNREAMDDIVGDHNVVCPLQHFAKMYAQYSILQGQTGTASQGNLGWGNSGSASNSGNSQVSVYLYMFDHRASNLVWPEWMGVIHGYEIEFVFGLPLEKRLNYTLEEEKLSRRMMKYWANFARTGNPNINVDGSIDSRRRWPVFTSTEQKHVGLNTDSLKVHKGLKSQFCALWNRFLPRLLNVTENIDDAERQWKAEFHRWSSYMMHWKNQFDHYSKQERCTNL
Summary of the method: (§3)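 Ellman assay in 50 mM Tris-HCl pH 8.0. Enzyme was preincubated with DTNB (3 mM stock) and compound at 30 °C for 20 min. Reaction started with ATChI for AChE or BTChI for BChE. Absorbance at 415 nm was read at 30 °C every 1 min for 30 min. Triplicates.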

[8] = molecular target: Cholinesterase (Equus caballus) (UniProt P81908); assay: Inhibition of equine serum BChE using butyrylthiocholine iodide as substrate at 10 uM after 20 mins measured for 1 min interval for 30 mins by Ellman's method; summary of the method: as §3
Chain of Cholinesterase (Equus caballus) (P81908 whole entry): as the sequence (P81908 whole entry) above

[9] = Cytotoxicity against mouse NIH/3T3 cells after 96 hrs by sulforhodamine-B assay; type: cell-based; conditions: NIH3T3, 96 h
Summary of the method: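 NIH 3T3 murine embryonic fibroblasts grown as monolayers in RPMI 1640 with 10% heat-inactivated FBS and penicillin/streptomycin, 37 °C, 5% CO2. Cells seeded, then exposed after 24 h to serial dilutions (0-30 μM) for 96 h, DMSO or DMF ≤0.5%. Fixed with 10% TCA at 4 °C, stained with 0.4% SRB, dye solubilized in 10 mM Tris base, absorbance read at 570 nm. Survival relative to untreated controls gave IC50. Triplicate.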

[10] = molecular target: T1, Papain (Carica papaya); assay: Inhibition of Carica papaya papain at 50 uM; summary of the method: as §1
[11] = molecular target: Carbonic anhydrase 2 (Bos taurus) (UniProt P00921); assay: Inhibition of bovine erythrocytes carbonic anhydrase 2 at 50 uM; summary of the method: as §2
[12] = test system: Candida antarctica; assay: Inhibition of Candida antarctica lipase at 50 uM; summary of the method: as §2
[13] = molecular target: Acetylcholinesterase (Electrophorus electricus) (UniProt O42275); assay: Inhibition of Electrophorus electricus AChE using acetylthiocholine iodide as substrate at 50 uM after 20 mins measured for 1 min interval for 30 mins by Ellman's method; summary of the method: as §3
[14] = molecular target: Cholinesterase (Equus caballus) (UniProt P81908); assay: Inhibition of equine serum BChE using butyrylthiocholine iodide as substrate at 50 uM after 20 mins measured for 1 min interval for 30 mins by Ellman's method; summary of the method: as §3

Chain of Acetylcholinesterase (O42275 whole entry): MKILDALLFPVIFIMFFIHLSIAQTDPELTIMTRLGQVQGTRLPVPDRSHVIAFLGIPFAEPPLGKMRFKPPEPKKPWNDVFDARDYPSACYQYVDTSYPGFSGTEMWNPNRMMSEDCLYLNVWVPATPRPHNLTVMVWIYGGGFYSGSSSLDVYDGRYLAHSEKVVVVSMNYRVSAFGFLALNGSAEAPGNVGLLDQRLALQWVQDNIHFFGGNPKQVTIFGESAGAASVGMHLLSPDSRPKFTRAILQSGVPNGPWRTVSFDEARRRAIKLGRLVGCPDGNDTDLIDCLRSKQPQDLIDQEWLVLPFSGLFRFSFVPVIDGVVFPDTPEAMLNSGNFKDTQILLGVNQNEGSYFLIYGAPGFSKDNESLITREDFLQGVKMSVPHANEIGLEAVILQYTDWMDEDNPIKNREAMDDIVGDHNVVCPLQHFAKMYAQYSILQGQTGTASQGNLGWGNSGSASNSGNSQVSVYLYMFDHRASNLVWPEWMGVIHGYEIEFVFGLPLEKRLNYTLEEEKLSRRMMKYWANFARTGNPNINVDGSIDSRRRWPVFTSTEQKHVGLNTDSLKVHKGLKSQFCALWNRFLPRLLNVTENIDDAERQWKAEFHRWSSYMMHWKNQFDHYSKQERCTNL

Row | Structure (SMILES) | Ki [1] [µM] | Ki [2] [µM] | Ratio Ki [3] | inhibition [4] [%] | inhibition [5] [%] | inhibition [6] [%] | inhibition [7] [%] | inhibition [8] [%] | IC50 [9] [µM] | inhibition [10] [%] | inhibition [11] [%] | inhibition [12] [%] | inhibition [13] [%] | inhibition [14] [%]
1 | CC1(C)[C@@H](O)CC[C@]2(C)[C@H]3C(=O)C=C4[C@@H]5C[C@@](C)(C(=O)On6nnc7ccccc76)CC[C@]5(C)CC[C@@]4(C)[C@]3(C)CC[C@@H]12 | > 20 | 9.81 | > 2.04 | 0 | 27 | 32 | 49 | 68 | > 30 | – | – | – | – | –
2 | CC1(C)[C@@H](O)CC[C@]2(C)[C@H]3C(=O)C=C4[C@@H]5C[C@@](C)(C(=O)NCCCN)CC[C@]5(C)CC[C@@]4(C)[C@]3(C)CC[C@@H]12 | > 100 | 5.43 | > 18.4 | – | – | – | – | – | > 30 | 0 | 0 | 51 | 35 | 79
3 | CC1(C)[C@@H](O)CC[C@]2(C)[C@H]3C(=O)C=C4[C@@H]5C[C@@](C)(C(=O)OCCCCCCBr)CC[C@]5(C)CC[C@@]4(C)[C@]3(C)CC[C@@H]12 | 13 | > 100 | < 0.13 | – | – | – | – | – | > 30 | 0 | 0 | 45 | 43 | 30
4 | COC(=O)[C@@]1(C)CC[C@]2(C)CC[C@]3(C)C(=CC(=O)[C@@H]4[C@@]5(C)CC[C@H](OC(=O)[C@@H](N)CCC(=O)OCc6ccccc6)C(C)(C)[C@@H]5CC[C@]43C)[C@@H]2C1 | 16.1 | > 100 | < 0.16 | – | – | – | – | – | > 30 | 0 | 15 | 51 | 58 | 16
5 | COC(=O)[C@@]1(C)CC[C@]2(C)CC[C@]3(C)C(=CC(=O)[C@@H]4[C@@]5(C)CC[C@H](OC(=O)[C@@H](N)CCN)C(C)(C)[C@@H]5CC[C@]43C)[C@@H]2C1 | 18.7 | > 100 | < 0.19 | – | – | – | – | – | 3.05 | 0 | 0 | 38 | 68 | 16
